Our source for the IC50 and Activity values is ChEMBL document CHEMBL1155876 (J Med Chem, 2008).

What is called IC50 is the concentration that gives 50% inhibition. A lower IC50 goes with inhibition by little substance.

One test has as its system HT-29. Put plainly: Antiproliferative activity against human HT29 cells. In kind it is functional, cell-based. In short, it runs like this: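 HCT116, HT29 or MCF7 cells were seeded on day 0 in 1:1 Ham's F12/DMEM-high glucose with 10% FBS and 2 mM L-glutamine, then kept overnight at 37 °C in 5% CO2. On day 1, inhibitor in DMSO, diluted 20-fold in serum- and glutamine-free medium, was added. Viability was read on day 4 as total ATP by CellTiter-Glo luminescence.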

Test [1] has as its target Calcium/calmodulin-dependent protein kinase type IV (Homo sapiens) (UniProt Q16566). Put plainly: Inhibition of human CaMK4 kinase assessed as residual enzyme activity at 0.1 uM.
Test [2] has as its target Protein kinase C alpha type (Homo sapiens) (UniProt P17252). Put plainly: Inhibition of human PKCalpha assessed as residual enzyme activity at 0.1 uM.
For test [3], the target named is Protein kinase C gamma type (Homo sapiens) (UniProt P05129). In words: Inhibition of human PKCgamma kinase assessed as residual enzyme activity at 0.1 uM.
For test [4], the target named is Receptor-interacting serine/threonine-protein kinase 2 (Homo sapiens) (UniProt O43353). In words: Inhibition of human RIPK2 kinase assessed as residual enzyme activity at 0.1 uM.
For test [5], the target named is Serine/threonine-protein kinase MARK1 (Homo sapiens) (UniProt Q9P0L2). Put plainly: Inhibition of human MARK1 kinase assessed as residual enzyme activity at 0.1 uM.
Chain of Serine/threonine-protein kinase MARK1 (Homo sapiens) (Q9P0L2 whole entry, looked up): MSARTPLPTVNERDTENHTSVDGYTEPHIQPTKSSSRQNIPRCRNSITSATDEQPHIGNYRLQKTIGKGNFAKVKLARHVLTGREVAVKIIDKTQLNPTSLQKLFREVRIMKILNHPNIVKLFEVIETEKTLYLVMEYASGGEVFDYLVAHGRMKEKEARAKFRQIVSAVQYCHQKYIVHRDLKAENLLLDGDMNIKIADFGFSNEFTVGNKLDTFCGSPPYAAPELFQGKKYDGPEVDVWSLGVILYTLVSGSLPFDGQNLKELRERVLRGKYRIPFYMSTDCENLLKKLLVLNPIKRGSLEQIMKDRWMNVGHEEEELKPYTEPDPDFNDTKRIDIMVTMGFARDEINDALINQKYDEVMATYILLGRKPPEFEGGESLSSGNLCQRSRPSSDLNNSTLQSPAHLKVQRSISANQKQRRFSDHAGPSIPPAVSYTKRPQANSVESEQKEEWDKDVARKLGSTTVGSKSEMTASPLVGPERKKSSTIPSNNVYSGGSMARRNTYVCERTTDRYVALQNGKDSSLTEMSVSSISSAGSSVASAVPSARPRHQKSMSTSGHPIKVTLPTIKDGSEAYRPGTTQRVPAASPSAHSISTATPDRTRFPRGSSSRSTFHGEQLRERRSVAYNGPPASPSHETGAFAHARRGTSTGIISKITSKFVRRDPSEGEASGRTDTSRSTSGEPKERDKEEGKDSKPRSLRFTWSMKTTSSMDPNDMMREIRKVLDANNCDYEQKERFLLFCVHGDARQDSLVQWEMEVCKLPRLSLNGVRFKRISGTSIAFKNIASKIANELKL

Chain of Calcium/calmodulin-dependent protein kinase type IV (Homo sapiens) (Q16566 whole entry): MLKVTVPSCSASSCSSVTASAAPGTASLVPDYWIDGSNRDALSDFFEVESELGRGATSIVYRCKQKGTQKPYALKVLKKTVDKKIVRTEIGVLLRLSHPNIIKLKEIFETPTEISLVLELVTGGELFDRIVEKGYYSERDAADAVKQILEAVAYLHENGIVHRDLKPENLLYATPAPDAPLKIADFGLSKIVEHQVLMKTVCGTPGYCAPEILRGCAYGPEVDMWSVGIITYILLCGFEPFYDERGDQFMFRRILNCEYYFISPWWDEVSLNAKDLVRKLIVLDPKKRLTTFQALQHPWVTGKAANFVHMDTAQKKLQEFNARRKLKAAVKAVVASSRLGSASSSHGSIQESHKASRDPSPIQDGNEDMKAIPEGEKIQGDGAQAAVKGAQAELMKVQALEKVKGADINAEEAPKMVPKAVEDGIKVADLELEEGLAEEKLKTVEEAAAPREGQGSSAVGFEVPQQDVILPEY
Chain of Receptor-interacting serine/threonine-protein kinase 2 (Homo sapiens) (O43353 whole entry): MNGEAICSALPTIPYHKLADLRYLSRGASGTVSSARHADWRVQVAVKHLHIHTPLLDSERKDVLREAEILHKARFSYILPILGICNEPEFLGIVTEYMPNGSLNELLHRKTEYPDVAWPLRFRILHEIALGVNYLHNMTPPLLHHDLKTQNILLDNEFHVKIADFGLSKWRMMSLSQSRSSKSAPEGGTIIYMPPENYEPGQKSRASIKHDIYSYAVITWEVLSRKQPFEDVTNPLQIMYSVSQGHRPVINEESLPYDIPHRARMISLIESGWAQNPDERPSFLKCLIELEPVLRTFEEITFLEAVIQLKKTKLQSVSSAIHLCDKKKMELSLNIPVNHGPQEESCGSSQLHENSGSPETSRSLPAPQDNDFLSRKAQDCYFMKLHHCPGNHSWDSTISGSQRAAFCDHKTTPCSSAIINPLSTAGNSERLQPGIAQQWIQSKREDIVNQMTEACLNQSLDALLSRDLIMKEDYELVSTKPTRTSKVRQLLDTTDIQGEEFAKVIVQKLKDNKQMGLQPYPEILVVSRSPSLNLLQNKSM

`CCN1C(=O)C(C)(C)c2cc3[nH]c4c(c3cc21)CCCc1c(C)n[nH]c1-4` showed an IC50 with HT-29 of 70 nM. The Activity was found to be 108% in test [1]; 103% in test [2]; 100% in test [3]; 95% in test [4]; 41% in test [5].
